Experimental data as given in ChEMBL document CHEMBL1127060 (1993).
“And” between values parts separate entries of the source, which are not always exact repeats. Equal values may be shown once. The source made the active and inactive calls. No cut-off for these calls is given here.

Legend:
[1] = Agonism at turkey erythrocyte P2Y receptor.; type: functional, Meleagris gallopavo
Method in brief: (§1)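 Turkey erythrocytes labeled 18–24 h at 37 °C with 2-[3H]myo-inositol in inositol-free DMEM; ghosts made by hypotonic lysis (5 mM Na phosphate pH 7.4, 5 mM MgCl2, 1 mM EGTA). PLC assay: ~175 μg protein ghosts, 1 μM GTPγS, Hepes pH 7.0 medium with 424 μM CaCl2, 2 mM EGTA; 5 min, 30 °C; total [3H]inositol phosphates by anion exchange; K0.5 averaged from 3–8 curves.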

Oryctolagus cuniculus [2] = organism: Oryctolagus cuniculus; assay: Tested for contraction of rabbit saphenous artery produced by 1 uM alpha,beta-MeATP at 37 degree C; Not active; type: functional
Cavia porcellus [3] = organism: Cavia porcellus; assay: Tested for relaxation of carbachol-contracted guinea pig taenia coli at 37 degree C; Significantly more potent than ATP; type: functional
Cavia porcellus [4] = organism: Cavia porcellus; assay: Tested for contraction of guinea pig vas deferens at 37 degree C; More potent than or equal to ATP; type: functional
Oryctolagus cuniculus [5] = organism: Oryctolagus cuniculus; assay: Tested for relaxation of carbachol-contracted rabbit aorta at 37 degree C; More potent than or equal to 2MeSATP; type: functional
Cavia porcellus [6] = organism: Cavia porcellus; assay: Tested for contraction of guinea pig isolated urinary bladder detrusor muscle at 37 degree C; Potency equal to ATP; type: functional; conditions: Muscle tissue
Oryctolagus cuniculus [7] = organism: Oryctolagus cuniculus; assay: Tested for relaxation of carbachol-contracted rabbit mesenteric artery at 37 degree C; More potent than or equal to 2MeSATP; type: functional
Cavia porcellus [8] = organism: Cavia porcellus; assay: Tested for contraction of guinea pig vas deferens at 37 degree C; Not active; type: functional
Meleagris gallopavo [9] = assay: Tested for stimulation of production of inositol phosphate in turkey erythrocyte membrane; Not active; type: functional; method in brief: as §1
Cavia porcellus [10] = organism: Cavia porcellus; assay: Tested for relaxation of carbachol-contracted guinea pig taenia coli at 37 degree C; Significantly less potent than ATP; type: functional
Oryctolagus cuniculus [11] = organism: Oryctolagus cuniculus; assay: Tested for relaxation of carbachol-contracted rabbit mesenteric artery at 37 degree C; Potency equal to 2MeSATP; type: functional
Cavia porcellus [12] = organism: Cavia porcellus; assay: Tested for contraction of guinea pig isolated urinary bladder detrusor muscle at 37 degree C; Not active; type: functional; conditions: Muscle tissue
Oryctolagus cuniculus [13] = organism: Oryctolagus cuniculus; assay: Tested for contraction of rabbit saphenous artery produced by 1 uM alpha,beta-MeATP at 37 degree C; type: functional
Cavia porcellus [14] = organism: Cavia porcellus; assay: Tested for contraction of guinea pig isolated urinary bladder detrusor muscle at 37 degree C; Less potent than or equal to ATP; type: functional; conditions: Muscle tissue
Oryctolagus cuniculus [15] = organism: Oryctolagus cuniculus; assay: Tested for relaxation of carbachol-contracted rabbit aorta at 37 degree C; Significantly more potent than 2MeSATP; type: functional
Oryctolagus cuniculus [16] = organism: Oryctolagus cuniculus; assay: Tested for relaxation of carbachol-contracted rabbit mesenteric artery at 37 degree C; Significantly more potent than 2MeSATP; type: functional
Cavia porcellus [17] = organism: Cavia porcellus; assay: Tested for contraction of guinea pig vas deferens at 37 degree C; Significantly more potent than ATP; type: functional
Oryctolagus cuniculus [18] = organism: Oryctolagus cuniculus; assay: Tested for relaxation of carbachol-contracted rabbit mesenteric artery at 37 degree C; Less potent or equal to 2MeSATP; type: functional
Cavia porcellus [19] = organism: Cavia porcellus; assay: Tested for relaxation of carbachol-contracted guinea pig taenia coli at 37 degree C; Potency equal to ATP; type: functional
Cavia porcellus [20] = organism: Cavia porcellus; assay: Tested for contraction of guinea pig vas deferens at 37 degree C; Less potent than or equal to ATP; type: functional
Oryctolagus cuniculus [21] = organism: Oryctolagus cuniculus; assay: Tested for relaxation of carbachol-contracted rabbit aorta at 37 degree C; More potent or equal to 2MeSATP; type: functional
Meleagris gallopavo [22] = assay: Induction of inositol phosphate in turkey erythrocyte membranes at 100 uM; Inactive; type: functional, cell membranes; method in brief: as §1
Cavia porcellus [23] = organism: Cavia porcellus; assay: Tested for contraction of guinea pig vas deferens at 37 degree C; Potency equal to ATP; type: functional
Cavia porcellus [24] = organism: Cavia porcellus; assay: Tested for relaxation of carbachol-contracted guinea pig taenia coli at 37 degree C; More potent than or equal to ATP; type: functional
Oryctolagus cuniculus [25] = organism: Oryctolagus cuniculus; assay: Tested for relaxation of carbachol-contracted rabbit mesenteric artery at 37 degree C; Not active; type: functional
Oryctolagus cuniculus [26] = organism: Oryctolagus cuniculus; assay: Tested for relaxation of carbachol-contracted rabbit mesenteric artery at 37 degree C; Significantly less potent than 2MeSATP; type: functional
Cavia porcellus [27] = organism: Cavia porcellus; assay: Tested for contraction of guinea pig isolated urinary bladder detrusor muscle by 1 uM alpha,beta-MeATP at 37 degree C; Not active; type: functional; conditions: Muscle tissue

SMILES | K 0.5 [1] | Relative activity (Oryctolagus cuniculus [2]) | Relative activity (Cavia porcellus [3]) | Relative activity (Cavia porcellus [6]) | Relative activity (Oryctolagus cuniculus [7]) | Relative activity (Cavia porcellus [8]) | Relative activity (Oryctolagus cuniculus [15]) | further results
NCCCCCCCSc1nc(N)c2ncn(C3O[C@H](COP(=O)(O)OP(=O)(O)OP(=O)(O)O)[C@@H](O)[C@H]3O)c2n1 (stereo partly specified) | 72.8 nM |  |  |  |  |  |  | 
Nc1ccc(CCSc2nc(N)c3ncn([C@@H]4O[C@H](COP(=O)(O)OP(=O)(O)OP(=O)(O)O)[C@@H](O)[C@H]4O)c3n2)cc1 | 1.53 nM |  |  |  |  |  |  | 
Nc1nc(SC2CCCCC2)nc2c1ncn2C1O[C@H](COP(=O)(O)OP(=O)(O)OP(=O)(O)O)[C@@H](O)[C@H]1O (stereo partly specified) | 24 nM | inactive | 8 | Active | 5.9 |  |  | Relative activity (Cavia porcellus [4]): Active; Relative activity (Oryctolagus cuniculus [5]): 6.3
Nc1ncnc2c1ncn2[C@@H]1O[C@H](CO)[C@@H](O)[C@H]1O [ADENOSINE] |  | inactive |  |  | 5.7 | inactive |  | K 0.5 (Meleagris gallopavo [9]): inactive; Relative activity (Cavia porcellus [10]): 3.9; Relative activity (Oryctolagus cuniculus [11]): 6; Relative activity (Cavia porcellus [12]): inactive
Nc1nc(SCCc2ccc([N+](=O)[O-])cc2)nc2c1ncn2C1O[C@H](COP(=O)(O)OP(=O)(O)OP(=O)(O)O)[C@@H](O)[C@H]1O (stereo partly specified) | 12 nM |  | 8 |  |  |  | 6.2 | Relative activity (Oryctolagus cuniculus [13]): 2.6%; Relative activity (Cavia porcellus [14]): Partially active; Relative activity (Oryctolagus cuniculus [16]): 7; Relative activity (Cavia porcellus [17]): Active
Nc1ncnc2c1ncn2[C@@H]1O[C@H](COP(=O)(O)OP(=O)(O)O)[C@@H](O)[C@H]1O [ADENOSINE DIPHOSPHATE] | 8000 nM | inactive |  | Active |  |  |  | Relative activity (Oryctolagus cuniculus [18]): 5.2; Relative activity (Cavia porcellus [19]): Active; Relative activity (Cavia porcellus [20]): Partially active; Relative activity (Oryctolagus cuniculus [21]): 5.2
C=CCCCCSc1nc(N)c2ncn(C3O[C@H](COP(=O)(O)O)[C@@H](O)[C@H]3O)c2n1 (stereo partly specified) | 328 nM | inactive |  |  | 6.3 | inactive | 7 | Relative activity (Cavia porcellus [19]): 5; Relative activity (Cavia porcellus [12]): inactive
Nc1nc(SCCc2ccc([N+](=O)[O-])cc2)nc2c1ncn2C1O[C@H](CO)[C@@H](O)[C@H]1O (stereo partly specified) |  |  |  |  |  |  |  | Activity (Meleagris gallopavo [22]): inactive
N#CSCCCCCCCSc1nc(N)c2ncn(C3O[C@H](COP(=O)(O)OP(=O)(O)OP(=O)(O)O)[C@@H](O)[C@H]3O)c2n1 (stereo partly specified) | 25.9 nM |  |  |  |  |  |  | 
CCCCCCSc1nc(N)c2ncn(C3O[C@H](COP(=O)(O)OP(=O)(O)OP(=O)(O)O)[C@@H](O)[C@H]3O)c2n1 (stereo partly specified) | 5 nM | inactive | 7.5 | Active |  |  | 6.7 | Relative activity (Cavia porcellus [4]): Active; Relative activity (Oryctolagus cuniculus [16]): 6.7
CSc1nc(N)c2ncn([C@@H]3O[C@H](COP(=O)(O)OP(=O)(O)OP(=O)(O)O)[C@@H](O)[C@H]3O)c2n1 | 8 nM | inactive | 8 | Active |  |  | 6.8 | Relative activity (Cavia porcellus [23]): Active; Relative activity (Oryctolagus cuniculus [16]): 6.5
C=CCCCCSc1nc(NC)c2ncn(C3O[C@H](COP(=O)(O)OP(=O)(O)OP(=O)(O)O)[C@@H](O)[C@H]3O)c2n1 (stereo partly specified) | 26 nM |  |  |  | 5.6 and 6 | inactive |  | Relative activity (Oryctolagus cuniculus [13]): 1.5%; Relative activity (Cavia porcellus [14]): Partially active; Relative activity (Cavia porcellus [24]): 7.2
CNc1ncnc2c1ncn2[C@@H]1O[C@H](COP(=O)(O)OP(=O)(O)OP(=O)(O)O)[C@@H](O)[C@H]1O | 19000 nM | inactive |  |  |  | inactive |  | Relative activity (Oryctolagus cuniculus [25]): inactive; Relative activity (Oryctolagus cuniculus [26]): Partially active; Relative activity (Cavia porcellus [19]): 5.8; Relative activity (Cavia porcellus [27]): inactive
